Like-named read-outs stand apart in the source and are kept apart here.
Experiments:
[1] = tested on: HCMV (Towne-BAC-GFP strain); format: cell-based, human cytomegalovirus; conditions: HFF-1 cells pre-treated with 10 μM compound for 1 hour, HCMV MOI 3.0
Outline: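 HFF-1 cells were grown in DMEM with 10% FBS, sodium pyruvate and L-glutamine at 37 °C, 5% CO2. They were pre-treated for 1 h with test compound or DMSO control, then infected with Towne-BAC-GFP HCMV. GFP-positive infected cells were quantified by fluorescence microscopy.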

HFF-1 cells = assay: Cytotoxic assessment on HFF cells by trypan blue exclusion assay; format: cell-based, human; conditions: 2× the IC50 concentrations, maintained on cells for 5 days
Outline: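 Confluent HFF-1 cells (DMEM, 10% FBS, 37 °C, 5% CO2) were treated with test compound or left untreated, then infected with HCMV (MOI 3.0) or left uninfected. At day 5, cells were trypsinised and mixed 1:1 with 0.4% trypan blue. Percent viable cells was read on an automated cell counter. Three independent experiments, SEM.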

[2] = tested on: human glioblastoma cell line GBM6; assay: GBM6 proliferation MTT assay; format: cell-based; conditions: for anti-proliferative activity in GBM6: 100 μM, MTT 72 hours after treatment; for IC50: Homo sapiens
Outline: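 GBM6 cells (DMEM, 10% FBS, 37 °C, 5% CO2) were plated at 1000 per well and incubated overnight, then the medium was replaced with test compound for 72 h. MTT was added for 4 h at 37 °C, and formazan was dissolved in DMSO. A570 was read with a 630 nm reference. Single-dose screen: n = 3, normalised to control. IC50: 0.78–100 μM, non-linear regression of survival %.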

MDA MB 231 cells = assay: MDA MB 231 proliferation MTT assay; format: cell-based; conditions: for anti-proliferative effect in MDA MB 231: 100 μM, data not shown; for IC50: Homo sapiens, MDA-MB-231, 72 h, read-out: IC50 in MDA MB 231
Outline: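 MDA MB 231 cells (DMEM, 10% FBS, 37 °C, 5% CO2, split every 3–4 days) were plated at 2000 per well and incubated overnight, then the medium was replaced with test compound for 72 h. MTT was added for 4 h at 37 °C, and formazan was dissolved in DMSO. A570 was read with a 630 nm reference. IC50: 0.78–100 μM, non-linear regression of survival %.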

[3] = tested on: HCMV (Towne-BAC-GFP) strain; conditions: read-out: reported IC50; reported value used to validate the assay; cited from earlier work
[4] = GBM6, 72 h, read-out: IC 50 in GBM6
[5] = GBM6, read-out: IC50 (highest cytotoxicity)

FC1C(c2ccc(Cl)cc2)=NOC12CCCO2 (stereo not drawn) [4d, 3-(4-Chlorophenyl)-4-fluoro-1,6-dioxa-2-azaspiro[4.4]non-2-ene]
reduction in GFP levels (mean fluorescence intensity, MFI) [1]: significant reduction in MFI | cytotoxicity on HFF cells (HFF-1 cells): did not show significant cytotoxicity

O=[N+]([O-])c1ccc(C2=NOC3(CCCO3)C2F)cc1 (stereo not drawn) [4h, 4-Fluoro-3-(4-nitrophenyl)-1,6-dioxa-2-azaspiro[4.4]non-2-ene]
reduction in GFP levels (mean fluorescence intensity, MFI) [1]: significant reduction in MFI

FC1C(c2ccccc2)=NOC12CCCCO2 (stereo not drawn) [4i, 4-Fluoro-3-phenyl-1,6-dioxa-2-azaspiro[4.5]dec-2-ene]
reduction in GFP levels (mean fluorescence intensity, MFI) [1]: significant reduction in MFI

FC1C(c2ccc(Br)cc2)=NOC12CCCCO2 (stereo not drawn) [4l, 3-(4-Bromophenyl)-4-fluoro-1,6-dioxa-2-azaspiro[4.5]dec-2-ene]
anti-proliferative activity in GBM6 [2]: robust anti-proliferative activity | IC50 [2, 4]: 36.1 µM | IC50 [2, 5]: 36 to 80 µM | anti-proliferative effect in MDA MB 231 (MDA MB 231 cells): highest anti-proliferative effect | IC50 (MDA MB 231 cells): 68.2 µM

FC1C(c2ccc(C(F)(F)F)cc2)=NOC12CCCCO2 (stereo not drawn) [4n, 4-Fluoro-3-(4-(trifluoromethyl)phenyl)-1,6-dioxa-2-azaspiro[4.5]dec-2-ene]
reduction in GFP levels (mean fluorescence intensity, MFI) [1]: significant reduction in MFI | cytotoxicity on HFF cells (HFF-1 cells): did not show significant cytotoxicity

O=[N+]([O-])c1ccc(C2=NOC3(CCCCO3)C2F)cc1 (stereo not drawn) [4o, 4-Fluoro-3-(4-nitrophenyl)-1,6-dioxa-2-azaspiro[4.5]dec-2-ene]
reduction in GFP levels (mean fluorescence intensity, MFI) [1]: significant reduction in MFI

O=C1CCC2(ON=C(c3c(Cl)cccc3Cl)C2F)O1 (stereo not drawn) [5f, 3-(2,6-Dichlorophenyl)-4-fluoro-1,6-dioxa-2-azaspiro[4.4]non-2-en-7-one]
anti-proliferative activity in GBM6 [2]: robust anti-proliferative activity | IC50 [2, 4]: 43.2 µM | IC50 [2, 5]: 36 to 80 µM | anti-proliferative effect in MDA MB 231 (MDA MB 231 cells): highest anti-proliferative effect | IC50 (MDA MB 231 cells): 79.8 µM

Nc1nc(O)c2ncn(COC(CO)CO)c2n1 [GCV, ganciclovir]
IC50 [3]: 5.2 µM

Source: PMC9056317 (RSC Advances, 2020)
